Results taken from PubChem BioAssay AID624290 (Broad Institute, 2012).
Several values for one entry are separate records, joined by “and”; a condition that tells them apart may be missing. Identical values can stand only once. Activity calls are given as the source filed them.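 How the source made its calls: active means compounds dimming the MITF-driven luciferase signal, with fitted AC50 at most twice the top tested dose; inconclusive means flat curves with moderate signal drop, or poor-quality fits; inactive means the rest.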

Tested on: SK-MEL-5 TRPM1-promoter luciferase reporter, 24 h
Assay: TRPM1 promoter luciferase signal reduction, dose response, MITF inhibitor project, cell-based, SK-MEL-5, dry powder samples, set 2 (AID 624290)
Procedure, shortened: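 Detection: SteadyGlo luciferase luminescence. Material: TRPM1 promoter–luciferase reporter stably expressed in SK-MEL-5 melanoma cells. Incubation: compound pinned one day after plating, 24 h exposure at 37 °C. Read-out basis: luminescence change reflecting TRPM1 promoter activity, decrease as inhibition. Benchmarks: parthenolide positive control.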

Row | Compound | AC50
1 | O=C1C(NCCCN2CCOCC2)=C(Nc2ccccc2)C(=O)c2ccccc21 | 7.78 µM
2 | O=C1C(Nc2ccccc2)=C(N2CCSCC2)C(=O)c2ccccc21 | 11.9 µM
3 | O=C1C(NS(=O)(=O)c2ccccc2)=C(N2CCCCC2)C(=O)c2ccccc21 | 21.5 µM
4 | O=C1C(Nc2ccccc2)=C(NS(=O)(=O)c2ccccc2[N+](=O)[O-])C(=O)c2ccccc21 | 17.9 µM
5 | C=CCNC1=C(N2CCCCC2)C(=O)c2ccccc2C1=O | 0.614 µM
6 | CCN(CC)CCCNC1=C(Nc2ccccc2)C(=O)c2ccccc2C1=O | 2.01 µM
7 | COc1ccc(C(=O)NC2=C(c3ccc(OC(F)(F)F)cc3)C(=O)c3ccccc3C2=O)cc1 | 34.1 µM
8 | O=C(NC1=C(c2ccccc2)C(=O)c2ccccc2C1=O)c1ccccc1 | 3.73 µM
9 | CN1CCN(C2=C(NS(=O)(=O)c3ccc(Br)s3)C(=O)c3ccccc3C2=O)CC1 | 2.53 µM
10 | COc1ccc(C2=C(NC(=O)c3cccc(OC)c3)C(=O)c3ccccc3C2=O)cc1 | 7.97 µM
11 | CC(=O)NC1=C(c2ccc(Oc3ccccc3)cc2)C(=O)c2ccccc2C1=O | 17 µM
12 | C=CCNC1=C(N2CCN(CC)CC2)C(=O)c2ccccc2C1=O | 4.69 µM
13 | COc1ccc(C2=C(NC(=O)c3ccc4ccccc4c3)C(=O)c3ccccc3C2=O)cc1 | > 70 µM (inactive)
14 | CN1CCN(C2=C(NS(=O)(=O)c3ccc(Br)cc3)C(=O)c3ccccc3C2=O)CC1 | 1.59 µM
15 | C=CCNC1=C(NS(=O)(=O)c2cccs2)C(=O)c2ccccc2C1=O | 16 µM
16 | O=C(NC1=C(Cl)C(=O)c2ccccc2C1=O)c1ccccc1 | 0.806 µM
17 | O=C(NC1=C(c2ccc(OC(F)(F)F)cc2)C(=O)c2ccccc2C1=O)c1ccco1 | 14.8 µM
18 | COc1ccc(C2=C(NC(=O)c3ccccc3OC)C(=O)c3ccccc3C2=O)cc1 | 25.4 µM
19 | O=C1C(NS(=O)(=O)c2ccc(Br)cc2)=C(c2ccc(OC(F)(F)F)cc2)C(=O)c2ccccc21 | 10.4 µM
20 | CN1CCN(C2=C(Nc3ccccc3)C(=O)c3ccccc3C2=O)CC1 | 4.21 µM
21 | COc1ccc(C2=C(NC(=O)c3cccc(Cl)c3)C(=O)c3ccccc3C2=O)cc1 | 15.1 µM
22 | O=C1C(Nc2ccccc2)=C(N2CCOCC2)C(=O)c2ccccc21 | 7.25 µM and 6.91 µM
23 | CCN(CC)CCNC1=C(Nc2ccccc2)C(=O)c2ccccc2C1=O | 1.66 µM
24 | C=CCNC1=C(NCCCN2CCOCC2)C(=O)c2ccccc2C1=O | 10.5 µM
25 | C=CCNC1=C(Nc2ccccc2)C(=O)c2ccccc2C1=O | 8.22 µM
26 | O=C1C(Nc2ccccc2)=C(N2CCCCC2)C(=O)c2ccccc21 | 9.81 µM

Row | Compound | AC50
27 | C=CCNC1=C(N2CCOCC2)C(=O)c2ccccc2C1=O | 2.17 µM
28 | CCN1CCN(C2=C(N(C)C(C)=O)C(=O)c3ccccc3C2=O)CC1 | 0.561 µM
29 | CC(=O)N(C)C1=C(N2CCN(C)CC2)C(=O)c2ccccc2C1=O | 0.432 µM
30 | O=C1C=C(Nc2ccccc2)C(=O)c2ccccc21 | 4.03 µM
31 | CC(=O)N(C)C1=C(N2CCOCC2)C(=O)c2ccccc2C1=O | 2.04 µM
32 | COc1cccc(C2=C(NC(=O)c3ccccc3)C(=O)c3ccccc3C2=O)c1 | 13.4 µM
33 | C=CCNC1=C(NCCCN(CC)CC)C(=O)c2ccccc2C1=O | 2.17 µM
34 | CCN1CCN(C2=C(NC(=O)c3ccccc3)C(=O)c3ccccc3C2=O)CC1 | 0.714 µM
35 | O=C(NC1=C(N2CCCCC2)C(=O)c2ccccc2C1=O)c1ccccc1 | > 32 µM (inactive)
36 | NC1=CC(=O)c2ccccc2C1=O | 1.1 µM
37 | COc1ccc(C(=O)NC2=C(c3ccc(OC)cc3)C(=O)c3ccccc3C2=O)cc1 | 5.86 µM
38 | CC(=O)NC1=C(c2cccc(Cl)c2)C(=O)c2ccccc2C1=O | 2.31 µM
39 | O=C(NC1=C(c2ccc(Oc3ccccc3)cc2)C(=O)c2ccccc2C1=O)c1ccccc1 | > 70 µM (inactive)
40 | O=C(NC1=C(N2CCOCC2)C(=O)c2ccccc2C1=O)c1ccccc1 | 5.21 µM
41 | O=C1C(NS(=O)(=O)c2ccc(Br)s2)=C(N2CCSCC2)C(=O)c2ccccc21 | 12.1 µM
42 | CC1CCN(CC(CS(=O)(=O)c2ccc([N+](=O)[O-])cc2)N2CCC(C)CC2)CC1 (stereo not drawn) | 3.87 µM
43 | COc1ccc(S(=O)(=O)N(C(C)=O)c2ccc(OC(C)=O)c3ccccc23)cc1[N+](=O)[O-] | 6.36 µM
44 | CCN1CCN(C2=C(NS(=O)(=O)c3ccc(Br)cc3)C(=O)c3ccccc3C2=O)CC1 | 4.27 µM
45 | O=C1C(NS(=O)(=O)c2ccc(Br)s2)=C(N2CCOCC2)C(=O)c2ccccc21 | 10.5 µM
46 | C[C@@H](NC1=C(Nc2ccccc2)C(=O)c2ccccc2C1=O)c1ccccc1 | 6.71 µM
47 | C=CCNC1=C(N(C)C(C)=O)C(=O)c2ccccc2C1=O | 0.0779 µM
48 | O=C1C(NS(=O)(=O)c2ccc(Br)cc2)=C(N2CCCCC2)C(=O)c2ccccc21 | 10.5 µM
49 | O=C1C(NS(=O)(=O)c2ccc(Br)cc2)=C(c2ccccc2)C(=O)c2ccccc21 | 18.5 µM
50 | O=C1C(NS(=O)(=O)c2ccc(Br)cc2)=C(N2CCOCC2)C(=O)c2ccccc21 | 6.22 µM
51 | O=C1C(NS(=O)(=O)c2cccs2)=C(N2CCOCC2)C(=O)c2ccccc21 | 10.2 µM
52 | O=C(NC1=C(N2CCOCC2)C(=O)c2ccccc2C1=O)c1ccc(Br)cc1 | 4.96 µM

Row | Compound | AC50
53 | C=CCNC1=C(N2CCN(C)CC2)C(=O)c2ccccc2C1=O | 4.58 µM
54 | C=CCNC1=C(NS(=O)(=O)c2ccc(Br)cc2)C(=O)c2ccccc2C1=O | 6.19 µM
55 | CCN1CCN(C2=C(NS(=O)(=O)c3ccc(Br)s3)C(=O)c3ccccc3C2=O)CC1 | 2.97 µM
56 | O=C(NC1=C(c2ccccc2)C(=O)c2ccccc2C1=O)c1ccc(Br)cc1 | 9.43 µM
57 | CN1CCN(C2=C(NS(=O)(=O)c3cccs3)C(=O)c3ccccc3C2=O)CC1 | 1.94 µM
58 | C=CCNC1=C(NCCN(CC)CC)C(=O)c2ccccc2C1=O | 1.88 µM
59 | CN1CCN(C2=C(NS(=O)(=O)c3ccccc3)C(=O)c3ccccc3C2=O)CC1 | 0.984 µM
60 | C=CCNC1=C(NC(=O)c2ccccc2)C(=O)c2ccccc2C1=O | 17.5 µM
61 | O=C1C(NS(=O)(=O)c2cccs2)=C(N2CCCCC2)C(=O)c2ccccc21 | 21.3 µM
62 | O=C(NC1=C(N2CCN(c3ccccc3)CC2)C(=O)c2ccccc2C1=O)c1ccccc1 | 17.1 µM
63 | CC(=O)NC1=C(c2ccccc2)C(=O)c2ccccc2C1=O | 4.94 µM
64 | C=C1C(=O)OC2C1CC/C(C)=C\CCC1(C)OC21 (stereo not drawn) | 5.01 µM
65 | CN1CCN(C2=C(NC(=O)c3ccc(Br)cc3)C(=O)c3ccccc3C2=O)CC1 | 0.685 µM
66 | C=CCNC1=C(N2CCSCC2)C(=O)c2ccccc2C1=O | 5.12 µM
67 | O=C1C(NS(=O)(=O)c2ccc(Br)cc2)=C(N2CCN(c3ccccc3)CC2)C(=O)c2ccccc21 | 21.3 µM
68 | COc1ccc(C2=C(N)C(=O)c3ccccc3C2=O)cc1 | 35.1 µM
69 | O=C(NC1=C(c2ccc(OC(F)(F)F)cc2)C(=O)c2ccccc2C1=O)c1ccccc1F | 12 µM
70 | Cc1ccc(C(=O)NC2=C(c3ccc(OC(F)(F)F)cc3)C(=O)c3ccccc3C2=O)o1 | 12.4 µM
71 | O=C1C(NS(=O)(=O)c2ccc(Br)s2)=C(N2CCCCC2)C(=O)c2ccccc21 | 16.6 µM
72 | C=CCNC1=C(Cl)C(=O)c2ccccc2C1=O | 2.22 µM and 1.94 µM
73 | NC1=C(c2ccc(OC(F)(F)F)cc2)C(=O)c2ccccc2C1=O | 20.9 µM
74 | CCN1CCN(C2=C(NS(=O)(=O)c3cccs3)C(=O)c3ccccc3C2=O)CC1 | 2.8 µM
75 | O=C1C(NS(=O)(=O)c2ccc(Br)cc2)=C(N2CCSCC2)C(=O)c2ccccc21 | 13.9 µM
76 | CC(=O)NC1=C(c2ccc3c(c2)oc2ccccc23)C(=O)c2ccccc2C1=O | 1.04 µM
77 | COc1ccc(C2=C(NC(=O)c3ccccc3Cl)C(=O)c3ccccc3C2=O)cc1 | 4.92 µM
78 | COc1ccc(C2=C(NC(C)=O)C(=O)c3ccccc3C2=O)cc1 | 4.13 µM

Row | Compound | AC50
79 | O=C(NC1=C(N2CCSCC2)C(=O)c2ccccc2C1=O)c1ccc(Br)cc1 | 6.2 µM
80 | CC(=O)NC1=C(c2ccc(Cl)cc2)C(=O)c2ccccc2C1=O | 4.56 µM
81 | COc1ccc(C(=O)NC2=C(c3ccccc3)C(=O)c3ccccc3C2=O)cc1 | 4.99 µM
82 | CCN(CC)CCCCNC1=C(Nc2ccccc2)C(=O)c2ccccc2C1=O | 5.75 µM
83 | O=C(NC1=C(c2ccc(OC(F)(F)F)cc2)C(=O)c2ccccc2C1=O)c1ccc(Br)cc1 | 16.3 µM
84 | COc1cccc(-c2cc(C(=O)NC3=C(Cl)C(=O)c4ccccc4C3=O)ccc2OC)c1 | 2.5 µM
85 | O=C1C(NS(=O)(=O)c2ccccc2)=C(N2CCOCC2)C(=O)c2ccccc21 | 10.5 µM
86 | O=C(CNc1cccc2ccccc12)N/N=C/c1ccc([N+](=O)[O-])o1 | 1.52 µM
87 | COC1=C(NS(=O)(=O)c2ccccc2)C(=O)c2ccccc2C1=O | 4.56 µM
88 | Cc1ccc(C(=O)NC2=C(c3ccccc3)C(=O)c3ccccc3C2=O)o1 | 4.25 µM
89 | CCN1c2ccccc2NC2N=C(OC)C(c3ccccc3)C21 (stereo not drawn) | 2.44 µM
90 | CCN(CC)CCCNC1=C(N(C)C(C)=O)C(=O)c2ccccc2C1=O | 0.823 µM
91 | CN1CCN(C2=C(NC(=O)c3ccccc3)C(=O)c3ccccc3C2=O)CC1 | 0.524 µM
92 | NC1=C(NC(=O)c2ccccc2)C(=O)c2ccccc2C1=O | 3.65 µM
93 | CC(=O)N(C)C1=C(N2CCCCC2)C(=O)c2ccccc2C1=O | 0.576 µM
94 | Cc1nc2ccccc2n1/N=C/c1ccc([N+](=O)[O-])s1 | 1.98 µM
95 | O=C(NC1=C(N2CCSCC2)C(=O)c2ccccc2C1=O)c1ccccc1 | 3.07 µM
96 | O=C(NC1=C(c2ccc(OC(F)(F)F)cc2)C(=O)c2ccccc2C1=O)c1ccccc1 | 16.6 µM
97 | O=C(NC1=C(c2ccccc2)C(=O)c2ccccc2C1=O)c1ccco1 | 6.33 µM
98 | COc1ccc(C2=C(NC(=O)c3ccc(OC)cc3-c3cccc(OC)c3)C(=O)c3ccccc3C2=O)cc1 | > 70 µM (inactive)
99 | C=CCNC1=C(NCC=C)C(=O)c2ccccc2C1=O | > 70 µM (inactive)
100 | CCN1CCN(C2=C(NC(=O)c3ccc(Br)cc3)C(=O)c3ccccc3C2=O)CC1 | 0.433 µM
101 | COc1ccc(C2=C(NC(=O)c3ccc(Cl)cc3)C(=O)c3ccccc3C2=O)cc1 | 12.2 µM
102 | CCN1CCN(C2=C(Nc3ccccc3)C(=O)c3ccccc3C2=O)CC1 | 2.34 µM
103 | NC1=C(c2ccccc2)C(=O)c2ccccc2C1=O | 5.86 µM
